From ChEMBL document CHEMBL1275500, “Characterization of the new metallo-beta-lactamase VIM-13 and its integron-borne gene from a Pseudomonas aeruginosa clinical isolate in Spain” (Antimicrob Agents Chemother, 2008)
In brackets after ≈: the same amount, converted by molar mass.

Assays:
[1] = molecular target: Class B carbapenemase VIM-13 (Pseudomonas aeruginosa, UniProt Q2HY42); test: Inhibition of Pseudomonas aeruginosa VIM-13 beta-lactamase after 10 mins
In short: (§1)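 Zn2+-removal inactivation of purified VIM-1 or VIM-13, tested with varied concentrations of EDTA, dipicolinic acid or 1,10-o-phenanthroline. Enzyme and chelator were incubated 10 min at 20°C in 50 mM HEPES pH 7.5 with 20 μg/ml BSA, then 100 μM imipenem hydrolysis was measured as the reporter. IC50 is the chelator level halving hydrolytic activity.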

[2] = molecular target: Beta-lactamase VIM-1 (Pseudomonas aeruginosa, UniProt Q9XAY4); test: Inhibition of Pseudomonas aeruginosa VIM-1 beta-lactamase after 10 mins; in short: as §1
[3] = system: Pseudomonas aeruginosa; test: Antimicrobial activity against Pseudomonas aeruginosa isolate PA-SD2 harboring blaVIM-1 gene by Etest method; type: functional
[4] = system: Escherichia coli; test: Antimicrobial activity against Escherichia coli XL1-Blue by Etest method; type: functional
[5] = system: Pseudomonas aeruginosa; test: Antimicrobial activity against Pseudomonas aeruginosa isolate PA-SL2 harboring blaVIM-13 gene by Etest method; type: functional
[6] = system: Escherichia coli; test: Antimicrobial activity against Escherichia coli XL1-Blue harboring pUCP carrying VIM-13 gene by Etest method; type: functional
In short: (§2)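 Etest MICs of piperacillin, piperacillin-tazobactam, ceftazidime, cefepime, cefotaxime, aztreonam, imipenem and meropenem, run per manufacturer's recommendations. Strains were E. coli XL1-Blue or P. aeruginosa PAO1 carrying pUCP24-derived plasmids with blaVIM-1 or blaVIM-13 (cloned by EcoRI) inserted in the lacZ-promoter orientation. E. coli transformants were selected on 10 μg/ml gentamicin MacConkey agar; PAO1 electroporants were selected on 50 μg/ml gentamicin LB agar.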

[7] = system: Escherichia coli; test: Antimicrobial activity against Escherichia coli XL1-Blue harboring pUCP carrying VIM-1 gene by Etest method; type: functional; in short: as §2
[8] = system: Pseudomonas aeruginosa; test: Antimicrobial activity against Pseudomonas aeruginosa PAO1 harboring pUCP carrying VIM-1 gene by Etest method; type: functional; in short: as §2
[9] = system: Pseudomonas aeruginosa; test: Antimicrobial activity against Pseudomonas aeruginosa PAO1 harboring pUCP carrying VIM-13 gene by Etest method; type: functional; in short: as §2
[10] = system: Pseudomonas aeruginosa; test: Antimicrobial activity against Pseudomonas aeruginosa PAO1 by Etest method; type: functional
[11] = system: Escherichia coli; test: Antimicrobial activity against Escherichia coli XL1-Blue harboring pGEM-T carrying aacA4 gene by Etest method; type: functional
[12] = system: Escherichia coli; test: Antimicrobial activity against Escherichia coli XL1-Blue harboring pGEM-T carrying aacA4 Ala108Thr mutant gene by Etest method; type: functional
[13] = system: CC(C)(O/N=C(\C(=O)N[C@@H]1C(=O)N2C(C(=O)[O-])=C(C[n+]3ccccc3)CS[C@H]12)c1csc(N)n1)C(=O)O; test: (§3) Activity of Pseudomonas aeruginosa VIM-1 beta-lactamase
In short: (§4)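 GST-fused VIM-1 lacking signal peptide, purified, dialyzed in 50 mM HEPES pH 7.5 with 50 μM ZnSO4. Beta-lactam hydrolysis followed spectrophotometrically at 25°C in 50 mM HEPES pH 7.5, 50 μM ZnSO4, 20 μg/ml BSA.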

[14] = system: CO/N=C(\C(=O)N[C@@H]1C(=O)N2C(C(=O)O)=C(COC(C)=O)CS[C@H]12)c1csc(N)n1; test: as §3; in short: as §4
[15] = system: CC1(C)S[C@@H]2[C@H](NC(=O)[C@H](N)c3ccccc3)C(=O)N2[C@H]1C(=O)O; test: as §3; in short: as §4
[16] = system: CC(=O)OCC1=C(C(=O)O)N2C(=O)[C@@H](NC(=O)Cc3cccs3)[C@H]2SC1; test: as §3; in short: as §4
[17] = system: CC1(C)S[C@@H]2[C@H](NC(=O)Cc3ccccc3)C(=O)N2[C@H]1C(=O)O; test: as §3; in short: as §4
[18] = system: C[C@@H](O)[C@H]1C(=O)N2C(C(=O)O)=C(S[C@@H]3CN[C@H](C(=O)N(C)C)C3)[C@H](C)[C@H]12; test: as §3; in short: as §4
[19] = system: CO/N=C(\C(=O)N[C@@H]1C(=O)N2C(C(=O)O)=C(COC(N)=O)CS[C@H]12)c1ccco1; test: as §3; in short: as §4
[20] = system: CCN1CCN(C(=O)N[C@@H](C(=O)N[C@@H]2C(=O)N3[C@@H]2SC(C)(C)[C@@H]3C(=O)O)c2ccccc2)C(=O)C1=O; test: as §3; in short: as §4
[21] = system: CC(C)(O/N=C(\C(=O)N[C@@H]1C(=O)N2C(C(=O)[O-])=C(C[n+]3ccccc3)CS[C@H]12)c1csc(N)n1)C(=O)O; test: (§5) Ratio of Kcat to Km for Pseudomonas aeruginosa VIM-1 beta-lactamase; in short: as §4
[22] = system: CC1(C)S[C@@H]2[C@H](NC(=O)[C@H](N)c3ccccc3)C(=O)N2[C@H]1C(=O)O; test: as §5; in short: as §4
[23] = system: CC(=O)OCC1=C(C(=O)O)N2C(=O)[C@@H](NC(=O)Cc3cccs3)[C@H]2SC1; test: as §5; in short: as §4
[24] = system: C[C@@H](O)[C@H]1C(=O)N2C(C(=O)O)=C(S[C@@H]3CN[C@H](C(=O)N(C)C)C3)[C@H](C)[C@H]12; test: as §5; in short: as §4
[25] = system: CCN1CCN(C(=O)N[C@@H](C(=O)N[C@@H]2C(=O)N3[C@@H]2SC(C)(C)[C@@H]3C(=O)O)c2ccccc2)C(=O)C1=O; test: as §5; in short: as §4
[26] = system: CC(C)(O/N=C(\C(=O)N[C@@H]1C(=O)N2C(C(=O)[O-])=C(C[n+]3ccccc3)CS[C@H]12)c1csc(N)n1)C(=O)O; conditions: Pseudomonas aeruginosa
[27] = system: CO/N=C(\C(=O)N[C@@H]1C(=O)N2C(C(=O)O)=C(COC(C)=O)CS[C@H]12)c1csc(N)n1; conditions: Pseudomonas aeruginosa
[28] = system: CC1(C)S[C@@H]2[C@H](NC(=O)[C@H](N)c3ccccc3)C(=O)N2[C@H]1C(=O)O; conditions: Pseudomonas aeruginosa
[29] = system: CC(=O)OCC1=C(C(=O)O)N2C(=O)[C@@H](NC(=O)Cc3cccs3)[C@H]2SC1; conditions: Pseudomonas aeruginosa
[30] = system: CC1(C)S[C@@H]2[C@H](NC(=O)Cc3ccccc3)C(=O)N2[C@H]1C(=O)O; conditions: Pseudomonas aeruginosa
[31] = system: C[C@@H](O)[C@H]1C(=O)N2C(C(=O)O)=C(S[C@@H]3CN[C@H](C(=O)N(C)C)C3)[C@H](C)[C@H]12; conditions: Pseudomonas aeruginosa
[32] = system: CO/N=C(\C(=O)N[C@@H]1C(=O)N2C(C(=O)O)=C(COC(N)=O)CS[C@H]12)c1ccco1; conditions: Pseudomonas aeruginosa
[33] = system: CCN1CCN(C(=O)N[C@@H](C(=O)N[C@@H]2C(=O)N3[C@@H]2SC(C)(C)[C@@H]3C(=O)O)c2ccccc2)C(=O)C1=O; conditions: Pseudomonas aeruginosa
[34] = system: CC(C)(O/N=C(\C(=O)N[C@@H]1C(=O)N2C(C(=O)[O-])=C(C[n+]3ccccc3)CS[C@H]12)c1csc(N)n1)C(=O)O; conditions: Pseudomonas aeruginosa; remark: listed apart in the source
[35] = system: CO/N=C(\C(=O)N[C@@H]1C(=O)N2C(C(=O)O)=C(COC(C)=O)CS[C@H]12)c1csc(N)n1; conditions: Pseudomonas aeruginosa; remark: listed apart in the source
[36] = system: CC1(C)S[C@@H]2[C@H](NC(=O)[C@H](N)c3ccccc3)C(=O)N2[C@H]1C(=O)O; conditions: Pseudomonas aeruginosa; remark: listed apart in the source
[37] = system: CC(=O)OCC1=C(C(=O)O)N2C(=O)[C@@H](NC(=O)Cc3cccs3)[C@H]2SC1; conditions: Pseudomonas aeruginosa; remark: listed apart in the source
[38] = system: CC1(C)S[C@@H]2[C@H](NC(=O)Cc3ccccc3)C(=O)N2[C@H]1C(=O)O; conditions: Pseudomonas aeruginosa; remark: listed apart in the source
[39] = system: C[C@@H](O)[C@H]1C(=O)N2C(C(=O)O)=C(S[C@@H]3CN[C@H](C(=O)N(C)C)C3)[C@H](C)[C@H]12; conditions: Pseudomonas aeruginosa; remark: listed apart in the source
[40] = system: CO/N=C(\C(=O)N[C@@H]1C(=O)N2C(C(=O)O)=C(COC(N)=O)CS[C@H]12)c1ccco1; conditions: Pseudomonas aeruginosa; remark: listed apart in the source
[41] = system: CCN1CCN(C(=O)N[C@@H](C(=O)N[C@@H]2C(=O)N3[C@@H]2SC(C)(C)[C@@H]3C(=O)O)c2ccccc2)C(=O)C1=O; conditions: Pseudomonas aeruginosa; remark: listed apart in the source

With O=C(O)CN(CCN(CC(=O)O)CC(=O)O)CC(=O)O [EDETIC ACID] the IC50 [1] was 253 µM and the IC50 [2] was 9.3 µM.
With C[C@@H](O)[C@H]1C(=O)N2C(C(=O)O)=C(SCCNC=N)C[C@H]12 [IMIPENEM ANHYDROUS] the MIC [3] was over 32 µg/mL, the MIC [4] was 0.25 µg/mL (≈ 0.835 µM) and the MIC [5] was 24 µg/mL (≈ 80.2 µM). It also gave an MIC [6] of 1 µg/mL (≈ 3.34 µM), an MIC [7] of 1 µg/mL (≈ 3.34 µM) and an MIC [8] of over 32 µg/mL. The MIC [9] was over 32 µg/mL and the MIC [10] was 1.5 µg/mL (≈ 5.01 µM).
C[C@@H](O)[C@H]1C(=O)N2C(C(=O)O)=C(S[C@@H]3CN[C@H](C(=O)N(C)C)C3)[C@H](C)[C@H]12 [MEROPENEM] showed an MIC [3] of over 32 µg/mL, an MIC [4] of 0.064 µg/mL (≈ 0.167 µM) and an MIC [5] of 12 µg/mL (≈ 31.3 µM). For the same compound, the MIC [6] was 0.19 µg/mL (≈ 0.495 µM), the MIC [7] was 0.25 µg/mL (≈ 0.652 µM) and the MIC [8] was over 32 µg/mL. It also gave an MIC [9] of over 32 µg/mL and an MIC [10] of 0.38 µg/mL (≈ 0.991 µM).
c1cnc2c(c1)ccc1cccnc12 [PHENANTHROLINE] was tested, and the IC50 [1] was 69.3 µM and the IC50 [2] was 73 µM.
NC[C@H]1O[C@H](O[C@H]2[C@H](O)[C@@H](O[C@H]3O[C@H](CO)[C@@H](O)[C@H](N)[C@H]3O)[C@H](N)C[C@@H]2N)[C@H](N)C[C@@H]1O [TOBRAMYCIN] was tested, and the MIC [11] was 2 µg/mL (≈ 4.28 µM), the MIC [3] was 16 µg/mL (≈ 34.2 µM) and the MIC [4] was 0.25 µg/mL (≈ 0.535 µM). For the same compound, the MIC [5] was 48 µg/mL (≈ 103 µM) and the MIC [12] was 2 µg/mL (≈ 4.28 µM).
For “Beta-lactamase VIM-1 (Pseudomonas aeruginosa) (from UniProt Q9XAY4)”, the Km [13] was 1130 µM, the kcat [13] was 42 s⁻¹ and the Km [14] was 285 µM. It also gave a kcat [14] of 204 s⁻¹, a Km [15] of 1740 µM and a kcat [15] of 307 s⁻¹. For the same compound, the Km [16] was 135 µM, the kcat [16] was 449 s⁻¹ and the Km [17] was 1300 µM. The kcat [17] was 418 s⁻¹, the Km [18] was 72 µM and the kcat [18] was 20 s⁻¹. For the same compound, the Km [19] was 148 µM, the kcat [19] was 239 s⁻¹ and the Km [20] was 1380 µM. For the same compound, the kcat [20] was 374 s⁻¹, the kcat/Km [21] was 3.7 M⁻¹ s⁻¹ and the kcat/Km [22] was 180000 M⁻¹ s⁻¹. It also gave a kcat/Km [23] of 3.3e+06 M⁻¹ s⁻¹, a kcat/Km [24] of 280000 M⁻¹ s⁻¹ and a kcat/Km [25] of 270000 M⁻¹ s⁻¹.
Compound “Class B carbapenemase VIM-13 (Pseudomonas aeruginosa) (from UniProt Q2HY42)” has a kcat/Km [26] of 1.9 M⁻¹ s⁻¹, a kcat/Km [27] of 2.6e+06 M⁻¹ s⁻¹ and a kcat/Km [28] of 340000 M⁻¹ s⁻¹. The kcat/Km [29] was 8.6e+06 M⁻¹ s⁻¹, the kcat/Km [30] was 670000 M⁻¹ s⁻¹ and the kcat/Km [31] was 592000 M⁻¹ s⁻¹. The kcat/Km [32] was 5e+06 M⁻¹ s⁻¹, the kcat/Km [33] was 490000 M⁻¹ s⁻¹ and the Km [34] was 509 µM. For the same compound, the kcat [34] was 10 s⁻¹, the Km [35] was 233 µM and the kcat [35] was 612 s⁻¹. For the same compound, the Km [36] was 197 µM, the kcat [36] was 67 s⁻¹ and the Km [37] was 76 µM. The kcat [37] was 656 s⁻¹, the Km [38] was 1130 µM and the kcat [38] was 757 s⁻¹. The Km [39] was 15.5 µM, the kcat [39] was 9 s⁻¹ and the Km [40] was 56 µM. It also gave a kcat [40] of 283 s⁻¹, a Km [41] of 729 µM and a kcat [41] of 362 s⁻¹.
With GENTAMICIN the MIC [11] was 1 µg/mL, the MIC [3] was 48 µg/mL and the MIC [4] was 0.19 µg/mL. It also gave an MIC [5] of over 256 µg/mL and an MIC [12] of 1 µg/mL.
